Results on one compound are retold here after ChEMBL document CHEMBL4414574, “Structure-Based Discovery and Development of a Series of Potent and Selective Bromodomain and Extra-Terminal Protein Inhibitors” (J Med Chem, 2019).

Calls of active or inactive are those of the source. The rule behind the calls is not given here.

The test system of one data set is A549. In words: Antiproliferative activity against human A549 cells after 72 hrs by CCK8 or SRB assay. The data set is classed as functional, cell-based. A general note: Tetrazolium assays rely on reduction of a dye to a coloured formazan, in cell work by metabolically active cells.
Data set [1] concerns MV4-11. In words: Induction of apoptosis in human MV4-11 cells assessed as increase in cleaved caspase-7 level after 24 hrs by Western blot analysis. The class given is functional, cell-based. The method in brief:
(§1)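 MV4-11 cells exposed to compound at the indicated doses for 24 h; lysates probed by Western blotting for the target protein, with GAPDH as loading control.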
Background: Immunoblotting shows a protein as a band on a membrane.

Data set [2] addresses Tyrosine-protein kinase ABL1 (Homo sapiens) (UniProt P00519). Briefly: Inhibition of Abl (unknown origin) at 10 uM using poly (Glu, Tyr) 4:1 as substrate after 60 mins by ELISA. (In general: In an ELISA, binding on a coated surface is turned into a signal by an enzyme label.)
The test system of data set [3] is MV4-11. In words: Induction of apoptosis in human MV4-11 cells assessed as reduction in BCL-2 level after 24 hrs by Western blot analysis. The data set is classed as functional, cell-based. The gist of the method: as §1
The nature of data set [4]: AUC (0 to t) in dog plasma at 3 mg/kg, po. The class given is ADME, organism-based, Canis lupus familiaris. The gist of the method: (§2)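 Compound was given orally or intravenously in 1% DMSO/0.5% HPMC vehicle. Concentrations in plasma, or in brain where stated, gave Tmax, Cmax, T1/2, AUC0-t and AUC0-inf.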
In data set [5] the target is Transcription initiation factor TFIID subunit 1 (Homo sapiens) (UniProt P21675). In words: Binding affinity to human partial length TAF1 bromodomain 2 (D1521 to D1656 residues) expressed in Escherichia coli BL21 cells assessed as residual binding level at 1 uM measured after 1 hr by quantitative PCR based BROMOscan assay relative to control. The gist of the method:
(§3)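 Bromodomain panel screen (32 bromodomains) run at 1 μM single concentration; primary binding reported as 'Percent Control', lower values meaning stronger interaction.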

In a further data set the target is T1, Cytochrome P450 1A2 (Homo sapiens, UniProt P05177).
T1 sequence (P05177 whole entry): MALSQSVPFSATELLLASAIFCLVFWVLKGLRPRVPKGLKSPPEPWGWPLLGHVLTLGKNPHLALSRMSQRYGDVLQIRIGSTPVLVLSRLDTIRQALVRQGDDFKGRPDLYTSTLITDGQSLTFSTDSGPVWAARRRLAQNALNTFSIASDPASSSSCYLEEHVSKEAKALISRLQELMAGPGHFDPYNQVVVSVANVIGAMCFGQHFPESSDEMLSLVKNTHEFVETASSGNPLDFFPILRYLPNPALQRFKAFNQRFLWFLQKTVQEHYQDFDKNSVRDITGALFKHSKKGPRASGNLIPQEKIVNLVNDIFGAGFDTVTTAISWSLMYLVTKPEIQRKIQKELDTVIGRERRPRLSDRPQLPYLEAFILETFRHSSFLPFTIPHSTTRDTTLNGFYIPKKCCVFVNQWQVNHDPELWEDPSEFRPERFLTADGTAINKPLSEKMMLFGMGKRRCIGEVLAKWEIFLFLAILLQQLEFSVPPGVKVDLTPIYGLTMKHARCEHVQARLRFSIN
In words: Time-dependent inhibition of CYP1A2 in human liver microsomes at 10 uM using phenacetin as substrate preincubated up to 30 mins followed by NADPH generating system addition and measured after 10 mins. The data set is classed as ADME. The method in brief: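 Human liver microsomes 0.2 mg/mL, 100 mM phosphate pH 7.4, 10 μM test compound, preincubated 0, 5, 10 and 30 min at 37 °C; then NADPH plus probe cocktail (5 μM midazolam, 50 μM testosterone, 5 μM dextromethorphan, 10 μM diclofenac, 50 μM phenacetin, 50 μM S-(+)-mephenytoin) added; 10 min reaction; kobs in units of 10^-4/min.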

Data set [6] deals with Transcription initiation factor TFIID subunit 1-like (Homo sapiens) (UniProt Q8IZX4). Briefly: Binding affinity to human partial length TAF1L bromodomain 2 (Q1523 to D1654 residues) expressed in Escherichia coli BL21 cells assessed as residual binding level at 1 uM measured after 1 hr by quantitative PCR based BROMOscan assay relative to control. The method in brief: as §3

Data set [7] can be described thus: Ratio of drug level in brain to plasma in ICR mouse at 50 mg/kg, po administered via gavage measured after 0.25 to 24 hrs by UPLC/MS analysis. The class given is ADME, organism-based. The gist of the method:
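Male ICR mice dosed orally at 50 mg/kg in 1% DMSO/0.5% HPMC; drug measured in plasma and brain.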

A short description of data set [8]: Toxicity in Balb/c nude mouse xenografted with human MV4-11 cells assessed as reduction in body weight at 10 to 50 mg/kg, administered once daily. The class given is organism-based. To be noted: in vivo.
Data set [9] deals with Bromodomain testis-specific protein (Homo sapiens) (UniProt Q58F21). In words: Binding affinity to human partial length BRDT bromodomain 2 (K250 to E382 residues) expressed in Escherichia coli BL21 cells assessed as residual binding level at 1 uM measured after 1 hr by quantitative PCR based BROMOscan assay relative to control. The method in brief: (§4)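 A BROMOScan competition-binding panel of 32 bromodomains was run at a single 1 μM compound concentration. Results are primary-screen 'Percent Control', where lower values indicate stronger binding.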

The species named for another data set is Homo sapiens. In words: Antiproliferative activity against human TY82 cells after 72 hrs by CCK8 or SRB assay. The class given is functional, cell-based.
For data set [10], the target named is CREB-binding protein (Homo sapiens) (UniProt Q92793). Briefly: Binding affinity to human partial length CREBBP (R1081 to G1197 residues) expressed in Escherichia coli BL21 cells assessed as residual binding level at 1 uM measured after 1 hr by quantitative PCR based BROMOscan assay relative to control. The gist of the method: as §4
In data set [11] the target is Protein polybromo-1 (Homo sapiens) (UniProt Q86U86). Briefly: Binding affinity to human partial length PB1 bromodomain 5 (S645 to D766 residues) expressed in Escherichia coli BL21 cells assessed as residual binding level at 1 uM measured after 1 hr by quantitative PCR based BROMOscan assay relative to control. The method in brief:
as §3

A short description of data set [12]: AUC (0 to infinity) in dog plasma at 1 mg/kg, iv. The class given is ADME, organism-based, Canis lupus familiaris. Set-up: dose 1 mg/kg, time infinity, route intravenous. The method in brief: as §2
The next data set deals with MM1.S. In words: Antiproliferative activity against human MM1S cells after 72 hrs by CCK8 or SRB assay. The data set is classed as functional, cell-based. The gist of the method: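 IC50 against MM.1S cell proliferation was taken as the mean of three independent experiments, each run in triplicate, reported with SEM.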
The nature of data set [13]: AUC (0 to t) in ICR mouse plasma at 100 mg/kg, po administered via gavage measured after 0.25 to 24 hrs by UPLC/MS analysis. The class given is ADME, organism-based. Set-up: time upper 24 hr, dose 100 mg/kg, time lower 0.25 hr, route oral. The method in brief:
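Male ICR mice were dosed orally in 1% DMSO/0.5% HPMC vehicle. Plasma (and brain, where stated) concentrations gave Tmax, Cmax, T1/2, AUC0-t and AUC0-inf.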

Data set [14] addresses Bromodomain-containing protein 4 (Homo sapiens, UniProt O60885). In words: Inhibition of BRD4 in human MV4-11 cells assessed as reduction in BCL2 phosphorylation at Thr56 residues after 24 hrs by Western blot analysis. The class given is cell-based. The method in brief: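 MV4-11 cells exposed to graded doses for 24 h; lysates immunoblotted for phospho-BCL2, with GAPDH as loading control.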

The nature of data set [15]: AUC (0 to t) in rat brain at 50 mg/kg, po. The data set is classed as ADME, organism-based. The method in brief: as §2
In data set [16] the test system is MV4-11. Briefly: Induction of apoptosis in human MV4-11 cells after 24 hrs by Annexin V staining based assay. The class given is functional, cell-based.
In data set [17] the target is Bromodomain-containing protein 3 (Homo sapiens) (UniProt Q15059). Briefly: Binding affinity to human partial length BRD3 bromodomain 2 (G306 to P416 residues) expressed in Escherichia coli BL21 cells assessed as residual binding level at 1 uM measured after 1 hr by quantitative PCR based BROMOscan assay relative to control. The gist of the method:
as §4

Sequence of Transcription initiation factor TFIID subunit 1 (Homo sapiens) (P21675 whole entry, the tested form may be a part): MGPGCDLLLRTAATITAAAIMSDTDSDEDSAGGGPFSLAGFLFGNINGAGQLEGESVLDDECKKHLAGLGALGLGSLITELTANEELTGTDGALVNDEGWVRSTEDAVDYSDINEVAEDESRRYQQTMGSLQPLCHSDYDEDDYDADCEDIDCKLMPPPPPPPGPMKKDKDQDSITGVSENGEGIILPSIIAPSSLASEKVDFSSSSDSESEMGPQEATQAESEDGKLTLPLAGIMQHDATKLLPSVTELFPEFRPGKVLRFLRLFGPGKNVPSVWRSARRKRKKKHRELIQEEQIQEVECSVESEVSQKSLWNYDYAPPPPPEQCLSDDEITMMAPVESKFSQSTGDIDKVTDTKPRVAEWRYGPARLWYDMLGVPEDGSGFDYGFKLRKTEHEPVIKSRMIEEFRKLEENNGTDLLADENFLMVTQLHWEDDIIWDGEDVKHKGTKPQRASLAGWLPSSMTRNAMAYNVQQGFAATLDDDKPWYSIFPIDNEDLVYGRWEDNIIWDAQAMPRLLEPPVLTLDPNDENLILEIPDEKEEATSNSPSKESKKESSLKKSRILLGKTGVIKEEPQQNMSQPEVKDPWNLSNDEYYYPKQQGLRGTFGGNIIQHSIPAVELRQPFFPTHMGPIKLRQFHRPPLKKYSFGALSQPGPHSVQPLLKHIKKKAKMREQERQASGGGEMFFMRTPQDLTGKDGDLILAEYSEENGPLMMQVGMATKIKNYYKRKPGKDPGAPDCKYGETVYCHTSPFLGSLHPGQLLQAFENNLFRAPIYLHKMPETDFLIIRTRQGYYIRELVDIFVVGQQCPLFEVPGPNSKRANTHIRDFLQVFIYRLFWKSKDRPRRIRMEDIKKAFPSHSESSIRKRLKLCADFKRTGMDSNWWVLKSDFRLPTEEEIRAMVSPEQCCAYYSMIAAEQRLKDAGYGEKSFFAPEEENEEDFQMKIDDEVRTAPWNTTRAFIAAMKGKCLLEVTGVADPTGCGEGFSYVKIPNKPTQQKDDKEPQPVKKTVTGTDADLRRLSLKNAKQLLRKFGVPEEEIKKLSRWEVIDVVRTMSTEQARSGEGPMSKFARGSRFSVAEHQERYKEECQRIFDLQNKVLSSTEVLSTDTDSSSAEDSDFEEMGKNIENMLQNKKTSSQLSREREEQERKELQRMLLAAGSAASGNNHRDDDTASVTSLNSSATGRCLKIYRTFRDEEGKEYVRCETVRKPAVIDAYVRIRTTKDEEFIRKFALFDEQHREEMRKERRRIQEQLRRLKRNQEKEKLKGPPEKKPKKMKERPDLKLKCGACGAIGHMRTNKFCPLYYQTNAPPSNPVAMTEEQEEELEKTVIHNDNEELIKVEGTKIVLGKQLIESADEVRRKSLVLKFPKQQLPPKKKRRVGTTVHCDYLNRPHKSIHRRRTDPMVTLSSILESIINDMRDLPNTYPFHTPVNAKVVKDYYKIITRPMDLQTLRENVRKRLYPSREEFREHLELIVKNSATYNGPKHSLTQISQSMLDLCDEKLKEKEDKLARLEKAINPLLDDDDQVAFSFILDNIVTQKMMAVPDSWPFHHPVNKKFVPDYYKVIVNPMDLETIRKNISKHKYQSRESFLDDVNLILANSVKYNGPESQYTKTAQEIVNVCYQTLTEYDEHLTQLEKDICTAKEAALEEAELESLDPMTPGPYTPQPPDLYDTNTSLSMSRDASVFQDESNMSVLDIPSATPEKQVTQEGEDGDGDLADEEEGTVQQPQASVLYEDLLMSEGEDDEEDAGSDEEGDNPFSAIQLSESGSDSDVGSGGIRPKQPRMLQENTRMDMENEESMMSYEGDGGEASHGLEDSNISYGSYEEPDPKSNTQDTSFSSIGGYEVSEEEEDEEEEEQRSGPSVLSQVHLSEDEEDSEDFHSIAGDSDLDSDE
Sequence of Tyrosine-protein kinase ABL1 (Homo sapiens) (P00519 whole entry): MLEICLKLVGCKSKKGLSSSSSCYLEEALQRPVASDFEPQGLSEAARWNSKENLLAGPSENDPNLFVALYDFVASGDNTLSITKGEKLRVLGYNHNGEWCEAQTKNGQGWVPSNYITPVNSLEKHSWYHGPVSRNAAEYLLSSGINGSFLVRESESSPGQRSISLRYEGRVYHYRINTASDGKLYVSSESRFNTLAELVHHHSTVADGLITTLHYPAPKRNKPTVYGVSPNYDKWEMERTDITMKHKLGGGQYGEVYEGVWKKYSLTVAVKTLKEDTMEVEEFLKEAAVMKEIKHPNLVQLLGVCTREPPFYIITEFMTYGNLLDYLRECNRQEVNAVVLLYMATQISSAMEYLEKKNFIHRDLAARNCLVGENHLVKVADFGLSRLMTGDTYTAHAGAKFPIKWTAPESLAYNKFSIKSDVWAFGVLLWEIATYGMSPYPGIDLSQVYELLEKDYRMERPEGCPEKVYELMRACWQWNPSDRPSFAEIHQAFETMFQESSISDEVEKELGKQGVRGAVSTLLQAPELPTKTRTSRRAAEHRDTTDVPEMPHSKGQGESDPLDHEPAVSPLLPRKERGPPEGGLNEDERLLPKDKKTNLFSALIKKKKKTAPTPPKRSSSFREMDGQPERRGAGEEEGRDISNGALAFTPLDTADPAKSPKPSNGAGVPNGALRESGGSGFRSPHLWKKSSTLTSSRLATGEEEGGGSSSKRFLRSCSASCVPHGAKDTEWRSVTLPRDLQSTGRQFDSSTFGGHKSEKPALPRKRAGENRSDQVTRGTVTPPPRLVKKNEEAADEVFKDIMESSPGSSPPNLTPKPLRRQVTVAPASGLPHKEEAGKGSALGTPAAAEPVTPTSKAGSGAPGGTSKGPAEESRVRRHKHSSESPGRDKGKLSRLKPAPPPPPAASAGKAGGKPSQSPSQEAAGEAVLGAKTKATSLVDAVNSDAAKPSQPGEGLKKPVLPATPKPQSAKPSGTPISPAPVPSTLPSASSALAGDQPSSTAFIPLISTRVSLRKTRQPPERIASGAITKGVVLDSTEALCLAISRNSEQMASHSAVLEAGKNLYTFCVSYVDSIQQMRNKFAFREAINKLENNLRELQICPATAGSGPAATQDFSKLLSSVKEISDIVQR
Sequence of Protein polybromo-1 (Homo sapiens) (Q86U86 whole entry, the tested form may be a part): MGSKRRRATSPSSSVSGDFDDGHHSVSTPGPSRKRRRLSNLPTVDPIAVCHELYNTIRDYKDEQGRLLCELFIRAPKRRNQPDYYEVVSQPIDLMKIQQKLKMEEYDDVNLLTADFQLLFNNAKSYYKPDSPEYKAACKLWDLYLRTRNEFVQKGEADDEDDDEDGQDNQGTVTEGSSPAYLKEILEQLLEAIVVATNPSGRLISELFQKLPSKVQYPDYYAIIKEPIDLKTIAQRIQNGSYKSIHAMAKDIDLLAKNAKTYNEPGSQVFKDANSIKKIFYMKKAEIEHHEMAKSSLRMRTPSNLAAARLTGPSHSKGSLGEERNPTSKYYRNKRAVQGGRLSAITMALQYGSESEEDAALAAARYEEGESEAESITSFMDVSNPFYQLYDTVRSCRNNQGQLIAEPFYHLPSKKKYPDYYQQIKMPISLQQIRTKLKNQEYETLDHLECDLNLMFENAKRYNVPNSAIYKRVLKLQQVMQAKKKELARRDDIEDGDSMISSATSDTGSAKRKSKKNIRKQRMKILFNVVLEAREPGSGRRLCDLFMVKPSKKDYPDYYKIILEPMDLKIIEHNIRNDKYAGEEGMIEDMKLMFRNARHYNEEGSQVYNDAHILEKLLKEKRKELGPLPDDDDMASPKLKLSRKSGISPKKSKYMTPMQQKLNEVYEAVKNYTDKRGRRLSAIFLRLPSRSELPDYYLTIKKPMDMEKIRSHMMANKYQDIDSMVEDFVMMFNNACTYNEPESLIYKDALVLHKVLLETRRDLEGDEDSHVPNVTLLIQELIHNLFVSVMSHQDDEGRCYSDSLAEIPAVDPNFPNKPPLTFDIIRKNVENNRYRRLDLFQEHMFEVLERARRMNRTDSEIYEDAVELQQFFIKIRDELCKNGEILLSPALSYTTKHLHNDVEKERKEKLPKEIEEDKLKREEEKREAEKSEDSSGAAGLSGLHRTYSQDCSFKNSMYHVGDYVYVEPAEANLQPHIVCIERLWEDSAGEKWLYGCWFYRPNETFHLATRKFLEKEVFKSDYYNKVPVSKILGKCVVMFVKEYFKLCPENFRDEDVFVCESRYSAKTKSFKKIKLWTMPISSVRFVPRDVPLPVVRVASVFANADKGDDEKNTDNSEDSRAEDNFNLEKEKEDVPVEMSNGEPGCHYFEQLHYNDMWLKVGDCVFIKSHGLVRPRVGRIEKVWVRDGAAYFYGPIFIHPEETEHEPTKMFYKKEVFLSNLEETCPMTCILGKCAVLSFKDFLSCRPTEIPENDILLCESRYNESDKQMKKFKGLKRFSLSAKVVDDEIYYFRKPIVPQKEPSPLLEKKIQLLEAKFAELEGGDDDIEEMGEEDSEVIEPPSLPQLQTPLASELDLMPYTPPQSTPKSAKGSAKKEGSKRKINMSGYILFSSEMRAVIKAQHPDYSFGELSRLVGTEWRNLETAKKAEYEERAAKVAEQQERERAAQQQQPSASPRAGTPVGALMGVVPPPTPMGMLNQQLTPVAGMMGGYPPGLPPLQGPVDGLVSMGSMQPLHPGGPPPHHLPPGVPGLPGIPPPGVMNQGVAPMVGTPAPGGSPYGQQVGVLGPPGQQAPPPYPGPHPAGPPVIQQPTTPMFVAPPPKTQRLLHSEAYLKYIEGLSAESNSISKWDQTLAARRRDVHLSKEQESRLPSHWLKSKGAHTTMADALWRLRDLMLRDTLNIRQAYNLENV

Regarding `Cc1ccc(-n2nc(C(=O)N3C[C@@H](C)N[C@@H](C)C3)nc2-c2ccc3c(c2)N(C2CCCC2)[C@H](C)C(=O)N3C)cc1`, the result with A549 and in the data set filed under Homo sapiens was Active. Besides, the Activity entry in the data set on MV4-11 [1] was “Dose-dependent effect”; in the data set on MV4-11 [3] it was “Dose-dependent effect”; in data set [5], 5 to 20%; in [6], 20 to 50%; in [8], “Non-Toxic”; in data set [9], less than 5%. Moreover, the Activity in [10] was 50 to 70%; in [11], 70 to 100%; in the data set with MV4-11 [16], “Dose-dependent effect”; in data set [17] it was less than 5%. The inhibition result in data set [2] was “Active”. Besides, the AUC(0-t) (as a rule, the area under the concentration-time curve up to a stated or last time point) in data set [4] stood at 747 ng·h/mL; in [13], 80600 ng·h/mL; in [15], 331 ng·h/mL. Further, on Cytochrome P450 1A2, the TDI entry is given as “Not Active”. Further, the BPR in data set [7] was 13.9%. Also, the AUC(0-inf) (in general, the area under the concentration-time curve extrapolated to infinity) in data set [12] is 856 ng·h/mL. The IC50 (in general, the point on the concentration scale where inhibition reaches its midpoint) in the data set on MM1.S was 2.3 nM. Moreover, the inhibition entry in [14] is “Dose-dependent effect”.
